In ChEMBL document CHEMBL1781896, “Prenylated derivatives of baicalein and 3,7-dihydroxyflavone: synthesis and study of their effects on tumor cell lines growth, cell cycle and apoptosis” (2011):
Calls of active or inactive are those of the source. The rule behind the calls is not given here.

How the values were obtained:
Assay type in all cases: functional
NCI-H460 [1] = assay: Cell cycle arrest in human NCI-H460 cells assessed as increase in cell accumulation in G1 phase at 2.7 uM after 48 hrs by propidium iodide staining-based flow cytometry
NCI-H460 [2] = assay: Cell cycle arrest in human NCI-H460 cells assessed as decrease in cell accumulation in S phase at 2.7 uM after 48 hrs by propidium iodide staining-based flow cytometry
NCI-H460 [3] = assay: Induction of apoptosis in human NCI-H460 cells assessed as apoptotic cells at 2.7 uM after 48 hrs using annexin-V FITC/PI staining by flow cytometry (reference value: 8.4 to 11.2%)
MCF7 = assay: Growth inhibition of human MCF7 cells after 48 hrs by sulforhodamine B assay; details: MCF7, 48 h
Summary of the method: (§1)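 SRB assay in MCF-7, NCI-H460 (5.0 × 10⁴ cells/mL) and A375-C5 (7.5 × 10⁴ cells/mL) grown in RPMI-1640 with 5% FBS. Cells attached overnight, then were exposed 48 h to five serial dilutions (top 150 or 50 µM; DMSO ≤0.25%). Cells were TCA-fixed, SRB-stained and read at A492. GI₅₀ taken from dose-response curves. Mean ± SEM, ≥3 independent experiments in duplicate.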

NCI-H460 [4] = assay: Cell cycle arrest in human NCI-H460 cells assessed as decrease in cell accumulation in G2/M phase at 2.7 uM after 48 hrs by propidium iodide staining-based flow cytometry
NCI-H460 [5] = assay: Growth inhibition of human NCI-H460 cells after 48 hrs by sulforhodamine B assay; details: NCI-H460, 48 h; summary of the method: as §1
[6] = Growth inhibition of human A375-C5 cells after 48 hrs by sulforhodamine B assay; details: A375-C5, 48 h; summary of the method: as §1
NCI-H460 [7] = assay: Cell cycle arrest in human NCI-H460 cells assessed as decrease in cell accumulation in S phase at 3.9 uM after 48 hrs by propidium iodide staining-based flow cytometry
NCI-H460 [8] = assay: Induction of apoptosis in human NCI-H460 cells assessed as apoptotic cells at 3.9 uM after 48 hrs using annexin-V FITC/PI staining by flow cytometry (reference value: 8.4 to 11.2%)
NCI-H460 [9] = assay: Cell cycle arrest in human NCI-H460 cells assessed as increase in cell accumulation in G1 phase at 3.9 uM after 48 hrs by propidium iodide staining-based flow cytometry
NCI-H460 [10] = assay: Cell cycle arrest in human NCI-H460 cells assessed as decrease in cell accumulation in G2/M phase at 3.9 uM after 48 hrs by propidium iodide staining-based flow cytometry
NCI-H460 [11] = assay: Cell cycle arrest in human NCI-H460 cells assessed as decrease in cell accumulation in G2/M phase at 4.1 uM after 48 hrs by propidium iodide staining-based flow cytometry
NCI-H460 [12] = assay: Induction of apoptosis in human NCI-H460 cells assessed as apoptotic cells at 4.1 uM after 48 hrs using annexin-V FITC/PI staining by flow cytometry (reference value: 8.4 to 11.2%)
NCI-H460 [13] = assay: Cell cycle arrest in human NCI-H460 cells assessed as decrease in cell accumulation in S phase at 4.1 uM after 48 hrs by propidium iodide staining-based flow cytometry
NCI-H460 [14] = assay: Cell cycle arrest in human NCI-H460 cells assessed as increase in cell accumulation in G1 phase at 4.1 uM after 48 hrs by propidium iodide staining-based flow cytometry
NCI-H460 [15] = assay: Cell cycle arrest in human NCI-H460 cells assessed as decrease in cell accumulation in S phase at 6.8 uM after 48 hrs by propidium iodide staining-based flow cytometry
NCI-H460 [16] = assay: Cell cycle arrest in human NCI-H460 cells assessed as decrease in cell accumulation in G2/M phase at 6.8 uM after 48 hrs by propidium iodide staining-based flow cytometry
NCI-H460 [17] = assay: Cell cycle arrest in human NCI-H460 cells assessed as increase in cell accumulation in G1 phase at 6.8 uM after 48 hrs by propidium iodide staining-based flow cytometry
NCI-H460 [18] = assay: Induction of apoptosis in human NCI-H460 cells assessed as apoptotic cells at 6.8 uM after 48 hrs using annexin-V FITC/PI staining by flow cytometry (reference value: 8.4 to 11.2%)
NCI-H460 [19] = assay: Cell cycle arrest in human NCI-H460 cells assessed as increase in cell accumulation in G1 phase at 12.6 uM after 48 hrs by propidium iodide staining-based flow cytometry
NCI-H460 [20] = assay: Cell cycle arrest in human NCI-H460 cells assessed as decrease in cell accumulation in S phase at 12.6 uM after 48 hrs by propidium iodide staining-based flow cytometry
NCI-H460 [21] = assay: Cell cycle arrest in human NCI-H460 cells assessed as decrease in cell accumulation in G2/M phase at 12.6 uM after 48 hrs by propidium iodide staining-based flow cytometry
NCI-H460 [22] = assay: Induction of apoptosis in human NCI-H460 cells assessed as apoptotic cells at 12.6 uM after 48 hrs using annexin-V FITC/PI staining by flow cytometry (reference value: 8.4 to 11.2%)
NCI-H460 [23] = assay: Cell cycle arrest in human NCI-H460 cells assessed as increase in cell accumulation in G1 phase at 4.9 uM after 48 hrs by propidium iodide staining-based flow cytometry
NCI-H460 [24] = assay: Cell cycle arrest in human NCI-H460 cells assessed as decrease in cell accumulation in G2/M phase at 4.9 uM after 48 hrs by propidium iodide staining-based flow cytometry
NCI-H460 [25] = assay: Induction of apoptosis in human NCI-H460 cells assessed as apoptotic cells at 4.9 uM after 48 hrs using annexin-V FITC/PI staining by flow cytometry (reference value: 8.4 to 11.2%)
NCI-H460 [26] = assay: Cell cycle arrest in human NCI-H460 cells assessed as decrease in cell accumulation in S phase at 4.9 uM after 48 hrs by propidium iodide staining-based flow cytometry

| GI50 (MCF7) [µM] | GI50 (NCI-H460 [5]) [µM] | SMILES | GI50 [6] [µM] | also measured |
| --- | --- | --- | --- | --- |
| 9.1 | 6.8 | CC(C)=CCOc1cc2oc(-c3ccccc3)cc(=O)c2c(O)c1O | 9.2 | Activity (NCI-H460 [15]): Active; Activity (NCI-H460 [16]): Active; Activity (NCI-H460 [17]): >10%; Activity (NCI-H460 [18]): 9.1% |
| 17.4 | 15.4 | O=c1c(O)c(-c2ccccc2)oc2cc(O)ccc12 [3,7-DIHYDROXYFLAVONE] | 23 | – |
| > 150 | > 150 | CC(C)=CCC/C(C)=C/COc1cc2oc(-c3ccccc3)cc(=O)c2c(O)c1OC/C=C(\C)CCC=C(C)C | > 150 | – |
| 6.4 | 4.9 | CC(C)=CCC/C(C)=C/COc1ccc2c(=O)c(O)c(-c3ccccc3)oc2c1 | 7.2 | Activity (NCI-H460 [23]): Active; Activity (NCI-H460 [24]): Active; Activity (NCI-H460 [25]): 12%; Activity (NCI-H460 [26]): Active |
| 66.5 | 55 | CC(C)=CCC/C(C)=C/COc1ccc2c(=O)c(OC/C=C(\C)CCC=C(C)C)c(-c3ccccc3)oc2c1 | 58.5 | – |
| > 150 | > 150 | CC(C)=CCOc1cc2oc(-c3ccccc3)cc(=O)c2c(O)c1OCC=C(C)C | > 150 | – |
| > 150 | > 150 | CC(C)=CCOc1c(OCC=C(C)C)c(O)c2c(=O)cc(-c3ccccc3)oc2c1CC=C(C)C | > 150 | – |
| 63.3 | 51.9 | CC(C)=CCOc1ccc2c(=O)c(OCC=C(C)C)c(-c3ccccc3)oc2c1 | 59 | – |

Second part, the compound before the results:

| SMILES | GI50 (MCF7) [µM] | GI50 (NCI-H460 [5]) [µM] | GI50 [6] [µM] | also measured |
| --- | --- | --- | --- | --- |
| CC1(C)CCc2c(ccc3c(=O)c(O)c(-c4ccccc4)oc23)O1 | 3.7 | 2.7 | 2.3 | Activity (NCI-H460 [1]): Active; Activity (NCI-H460 [2]): Active; Activity (NCI-H460 [3]): 13.1%; Activity (NCI-H460 [4]): Active |
| CC1Oc2ccc3c(=O)c(O)c(-c4ccccc4)oc3c2C1(C)C (configuration not stated) | 4.5 | 3.9 | 7.6 | Activity (NCI-H460 [7]): Active; Activity (NCI-H460 [8]): 9.5%; Activity (NCI-H460 [9]): Active; Activity (NCI-H460 [10]): Active |
| CC(C)=CCC/C(C)=C/COc1cc2oc(-c3ccccc3)cc(=O)c2c(O)c1O | 4.4 | 4.1 | 5.3 | Activity (NCI-H460 [11]): Active; Activity (NCI-H460 [12]): 18.8%; Activity (NCI-H460 [13]): Active; Activity (NCI-H460 [14]): >10% |
| O=c1cc(-c2ccccc2)oc2cc(O)c(O)c(O)c12 [BAICALEIN] | 32.8 | 26.7 | 7.7 | – |
| CC(C)=CCOc1ccc2c(=O)c(O)c(-c3ccccc3)oc2c1 | 14 | 12.6 | 30.3 | Activity (NCI-H460 [19]): Active; Activity (NCI-H460 [20]): Active; Activity (NCI-H460 [21]): Active; Activity (NCI-H460 [22]): 11.9% |
| CC1Oc2c(O)c(O)c3c(=O)cc(-c4ccccc4)oc3c2C1(C)C (configuration not stated) | 43.7 | 40.6 | 47.7 | – |
| CC1(C)CCc2c(c(O)c(O)c3c(=O)cc(-c4ccccc4)oc23)O1 | 21 | 17.7 | 27.4 | – |
| CC(C)=CCC/C(C)=C/COc1c(OC/C=C(\C)CCC=C(C)C)c(O)c2c(=O)cc(-c3ccccc3)oc2c1C/C=C(\C)CCC=C(C)C | > 150 | > 150 | > 150 | – |
